Compound activity as filed in PubChem.
Not all results are given here.
Apaf1 activ: activates human Apaf-1 apoptosome | O14727 | Apaf-1 apoptosome caspase-3 activation, DEVD-Rh110 fluorescence; active compounds read low | activity change, negative = activation, % at 20 µM | 0.31% of 330,000 active | AID 489031;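 active = activity change at or below -40% at 20 µM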
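system = biochemical Apaf-1 apoptosome reconstitution | buffer or medium = 20 mM HEPES pH 7.5 with CHAPS, BSA | also added = dATP and cytochrome c as apoptosome triggers, (Z-DEVD)2-Rh110 substrate | incubation = 30 min compound preincubation and 50 min reaction, both room temperature | measured by = fluorescence, 540 nm emission, 480 nm excitation | read-out basis = Caspase-3 cleavage activity downstream of Apaf-1 activation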
Rh110 act interf: interferes with Rh110 fluorescence, flagging false Apaf-1 activators | fluorescence interference (activity change), % at 20 µM, hits read low | AID 504616 | Rh110 fluorescence interference, quenched caspase reaction, Ex480/Em540 | shares compounds with Apaf1 activ | 980 tested, under 10 active;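 active = mean activity change at or below -40% when tested at 20 µM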
Apaf-1 act conf2: confirmation of human Apaf-1 activators; shares compounds with Apaf1 activ; reconstituted apoptosome caspase-3 activity, DEVD-Rh110 fluorescence; active compounds read low; activity change, negative = activation, % at 20 µM; 5% of 980 active; AID 504617;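 active = mean activity change at or below -40%, meaning activation of 40% or more, at 20 µM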
Apaf1 act interf: shows fluorescence interference in the Apaf-1 activator assay format; EC50, µM; 55 tested, under 10 active; fluorescence interference counterscreen; shares compounds with Apaf1 activ; AID 588592; call rule not given here
Hits are given with their value; - = inactive; . = no result given; + = active, no number.

SMILES	Apaf1 activ	Rh110 act interf	Apaf-1 act conf2	others
CCCCc1cc(=O)oc2cc(OCC(=O)NCCN3CCOCC3)c(Cl)cc12	-	.	.
CN1C(=O)c2cccc3c(S(=O)(=O)NCc4ccco4)ccc1c23	-	.	.
CN1CCc2c(sc(NC(=O)c3ccc(C(=O)c4ccccc4)cc3)c2C(N)=O)C1	-	.	.
NC(=O)/C(=C/c1ccc2c(c1)OCO2)NC(=O)c1ccco1	-44	-	-
CCN(C(=S)Nc1cccnc1)c1cccc2ccccc12	-	.	.
O=C(NCc1ccccn1)c1ccc2c(=O)n3nc(Nc4ccccc4)sc3nc2c1	-43	-	-
O=C(O)c1cccc(CN2C(=O)CSC2=O)c1	-52	-	-
CCC(=Nc1ccc(N)cc1)C1=C(O)C(C(=O)OC)C(C)(C)CC1=O (stereo unspecified)	-	.	.
NC(=O)CSc1ncc(-c2ccc([N+](=O)[O-])cc2)[nH]1	-244.4	-	-
Fc1ccc(C2=NOC(c3nnc(-c4ccccc4)o3)C2)cc1 (stereo unspecified)	-460.5	-	-
Oc1cccc(C=NCc2ccccc2)c1O	-	.	.
Cc1[nH]n(-c2ccccc2)c(=O)c1C(c1cccc([N+](=O)[O-])c1)c1c(C)[nH]n(-c2ccccc2)c1=O	-	.	.
O=C1C(Cl)=C(NCc2cccnc2)C(=O)c2ccccc21	-	.	.
NS(=O)(=O)c1ccc(NC(=O)c2ccc3nccnc3c2)cc1	-44	-	-
O=C(N/N=C/c1cc(Cl)cc([N+](=O)[O-])c1O)NC12CC3CC(CC(C3)C1)C2	-56	-	-121	Apaf1 act interf=-
O=C(C(Cc1ccccc1)N1C(=O)c2ccccc2C1=O)N1c2ccccc2CCc2ccccc21 (stereo unspecified)	-	.	.
CC(C)N(C(=O)Nc1ccc2nsnc2c1)C(C)C	-	.	.
COc1ccc(NC(=O)NNc2cc(N3CCOCC3)nc(N3CCOCC3)n2)cc1	-	.	.
CC1CC(=O)c2c(cc3c(-c4c(O)cc(O)c5c(O)c6c(cc45)OC(C)CC6=O)c(O)cc(O)c3c2O)O1 (stereo unspecified)	-	.	.
OCC1(Cc2ccccc2)CCN(Cc2ccc(-c3ccco3)cc2)CC1	-82	-	-
Nc1c(C(=O)NCC2CCCO2)c2nc3ccccc3nc2n1-c1ccccc1 (stereo unspecified)	-	.	.
COc1cc([N+](=O)[O-])cc(/C=N/NC(=O)C(C)Nc2cccc3ccccc23)c1O (stereo unspecified)	-	.	.
C#CCOCCOCCOCCNc1nc(N2CCN(C(=O)CCCCCCCCCCNC(=O)Cn3cc(CCCCCN)nn3)CC2)nc(N2CCN(C(=O)CCCCCCCCCCNC(=O)Cn3cc(C[C@@H](C)O)nn3)CC2)n1	-	.	.
Cc1cc(N)c2cc(NC(=O)/C=C/c3ccccc3Cl)ccc2n1	-	.	.
CN(C)CCCNC(=O)C[C@H]1C[C@H](C(=O)N2CCCCC2)[C@@]2(CCc3ccccc3)c3[nH]c4cc(-c5ccco5)ccc4c3CCN2C1=O	-	.	.
SMILES	Apaf1 activ	Rh110 act interf	Apaf-1 act conf2	others
O=C(NC1=C(NC2CCS(=O)(=O)C2)C(=O)c2ccccc2C1=O)c1ccccc1 (stereo unspecified)	-	.	.
Cc1cc(N2CCN(c3ccc([N+](=O)[O-])c4cccnc34)CC2)c2ccccc2n1	-	.	.
Cc1ccc(NC(=S)Nc2cccc3cnccc23)cc1	-	.	.
CN1CCN(CCc2nc3cc(NC(=O)COc4ccccc4)ccc3n2C)CC1	-	.	.
Cc1cc2ccccc2n1CCNC(=O)C1CCCCC1	-	.	.
Cc1ccc(S(=O)(=O)Nc2ccc3c(c2)CC(=O)N([C@H](C)CO)C[C@@H](C)[C@H](CN(C)Cc2ccc(-c4ccccc4)cc2)O3)cc1	-	.	.
COc1ccccc1N=Nc1ccc(O)c2ncccc12	-	.	.
O/N=C(\c1ccccn1)C1CC1c1ccccc1 (stereo unspecified)	-63	-	-
O=C(O)CCCN1C(=O)/C(=C\c2ccc(-c3nc4ccccc4s3)o2)SC1=S	-81	-	-120	Apaf1 act interf=-
CN(C)CCNC(=O)C(=O)NCC1OCCN1S(=O)(=O)c1cc(F)ccc1F (stereo unspecified)	-	.	.
COC(CNC(=S)Nc1ccc([N+](=O)[O-])cc1)OC	-58	-	-
C=C(C)C(=O)Nc1cccc(C2=NOC3(C2)C[C@H](C(N)=O)N(C(=O)/C=C/C)C3)c1 (stereo partly specified)	-280	-	-126	Apaf1 act interf=-
Cn1c2c(c(=O)n(C)c1=O)CN(CCCN1CCOCC1)CN2	-59	-	-
CCO/C=C1/C(=O)N(Cc2ccccc2)C(=O)c2ccccc21	-	.	.
COc1ccc(NC(=O)CCCCCN2C(=O)c3cccc([N+](=O)[O-])c3C2=O)c(OC)c1	-	.	.
CCOc1ccc(-c2nnc(-c3ccncc3)o2)cc1	-420.8	-	-
C[C@]12CC[C@@H]3c4ccc(OS(=O)(=O)O)cc4CC[C@H]3[C@@H]1CCC2=O	-	.	.
COC(=O)c1c(N)n(-c2ccc(NC(C)=O)cc2)c2nc3ccccc3nc12	-	.	.
Cc1cc(N2CCCCC2)nc(N2CCOCC2)n1	-57	-	-
COCCCOc1cc(NCc2ccccc2)c2ncn(C(C)C)c2c1	-	.	.
CCSc1nnc2nc3[nH]c4c(C)cccc4c3nn12	-75.6	-	-
COC(=O)c1c(N)n(CCCN2CCOCC2)c2nc3ccccc3nc12	-72	-	-
COc1cc(/C=N/NC(=O)c2ccncc2)ccc1OCC(=O)Nc1cccc([N+](=O)[O-])c1	-125	-	-
CCCCCC(=O)Nc1ccc(N2CCN(S(C)(=O)=O)CC2)cc1	-523	-	-
NCCc1cnc[nH]1	-	.	.
SMILES	Apaf1 activ	Rh110 act interf	Apaf-1 act conf2	others
Fc1ccc(N2CCN(c3nc(CN4CCOCC4)nc4scc(-c5ccccc5)c34)CC2)cc1	-	.	.
CNC(=S)N(Cc1cc2ccc(OC)cc2[nH]c1=O)CC1CCCO1 (stereo unspecified)	-182.9	-	-
C#CCOCCOCCOCCNc1nc(N2CCN(C(=O)C([C@@H](C)O)n3cc([C@@H](N)CCCCN)nn3)CC2)nc(N2CCN(C(=O)[C@H](CCCN=C(N)N)n3cc(C(N)[C@@H](C)CC)nn3)CC2)n1 (stereo partly specified)	-	.	.
CC1(C)OC(C)(C)/C(=C/Nc2ccc(O)cc2)C1=O	-	.	.
CCOC(=O)CNCCC(=O)c1ccc(Br)cc1	-	.	.
Cc1cc(C)n(CCNC(=O)C2CCC(=O)N(CCc3cccc(F)c3)C2)n1 (stereo unspecified)	-456	-	-
C1=CC2c3ccccc3NC(c3ccncc3)C2C1 (stereo unspecified)	-	.	.
CC1=NN(c2ccc(N)cc2)C(=O)C1	-	.	.
COc1ccc(N2C(=O)[C@@H]3[C@H](C2=O)[C@H]2c4ccccc4C=CN2[C@@H]3C(=O)Nc2ccccc2)cc1	-	.	.
CCN(CC)C1=CC2=CC(=C(C#N)C#N)CCC2CC1 (stereo unspecified)	-141	+	-77
CCOC(=O)CNC(=O)C1c2ccccc2C(=O)N(c2ccc(OC)cc2)C1c1ccc(OC)cc1 (stereo unspecified)	-42	-	-
CCCCC1=CC2=C(c3ccco3)C(=O)C(C)(OC(=O)c3ccc(OC)cc3)C(=O)C2=CN1C1CC1 (stereo unspecified)	-	.	.
Cc1[nH][nH]c(=O)c1C(c1ccc(-c2ccc(F)cc2)o1)c1c(C)[nH][nH]c1=O	-	.	.
[O-][n+]1c2ccccc2cc2ccccc21	-386	-	-
Cc1[nH][nH]c(=O)c1C(c1ccc(-c2cccc(C(=O)O)c2)o1)c1c(C)[nH][nH]c1=O	-	.	.
CCOc1cc(/C=C2/C(=O)N(c3ccccc3)N=C2C)ccc1OC(=O)c1ccco1	-	.	.
CCN(CC)C(=O)[C@H]1CC(CC(=O)NCCCN(C)C)C(=O)N2CCc3c([nH]c4ccccc34)[C@]12C (stereo partly specified)	-	.	.
COc1ccc(/C=C2/C(=O)N(c3ccccc3)N=C2C)cc1	-	.	.
